CHOP inh: blocks CHOP induction under ER stress | 220,000 compounds, 3.8% hits | CHO-K1 CHOP-promoter luciferase, tunicamycin-induced, 15-18 h | inhibition, % at 10 µM;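 active = compounds that reduced the stress-induced luciferase reporter signal by more than about 70% of percent inhibition, limit read from the data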
UPR CHOP act: activators of apoptotic arm of unfolded protein response (CHOP); 330,000 compounds, 0.34% hits; AID 449763; CHO-CHOP luciferase reporter, UPR activation, luminescence; percent of tunicamycin response over DMSO baseline; activation, % at 10 µM;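 active = at 10 µM dose, activation of 40% or more, normalized to positive control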
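assay system = CHO CHOP reporter cells | amount = 500 CHO-CHOP cells per well | buffer or medium = F12 with 10% FBS | incubation = 16-18 h cell attachment, then 6 h compound exposure, 37 °C | detection = luminescence read with Steady-Glo | read-out = percent activation relative to tunicamycin control | controls = tunicamycin high control, DMSO low control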
UPR XBP1 act: activators of adaptive arm of unfolded protein response (XBP1); AID 463104; activation, % at 20 µM; CHO-XBP1 luciferase reporter, IRE1-XBP1 UPR activation, luminescence; percent of tunicamycin response, DMSO as zero; 330,000 compounds, 0.33% hits;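 active = versus positive control, 20 µM dose yields 30% or more activation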
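Assay system: IRE1-XBP1 luciferase reporter CHO line. Input: 1000 cells/well. Buffer or medium: F12 with 10% serum. Doses: 20 µM, 1% DMSO. Times: overnight seeding at 37 °C, 6 h compound treatment at 37 °C. Technique: Steady-Glo luciferase glow luminescence, 10 min after reagent addition.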
A1 inh: inhibitors of the anti-apoptotic protein A1, read as caspase activation | MEF A1-2A-BIM cells, Caspase-Glo 3/7 luminescence, 3 h; percent of clofoctol response, vehicle zero | caspase activation, % (no concentration beside the values) | 330,000 compounds, 0.066% hits;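 active = over half of replicate activation scores above 10%, or exactly half above 10 with the replicate mean above 10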
UPR XBP1 confirm: adaptive UPR (XBP1) activation, confirmed. activation, % at 20 µM. 1,000 compounds, 63% hits. CHO-XBP1 IRE1-XBP1 luciferase reporter, luminescence. shares compounds with UPR XBP1 act;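 active = reporter signal at least 30% of the positive control's activation in two or more of four replicate wells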
Large screens that a line does not name were inactive (follow-up assays come after a bar, where shown). The full list was thinned out, with hits kept by preference.

COc1cc(C(=O)O/N=C(\N)c2ccc([N+](=O)[O-])cc2)cc(OC)c1OC	none
COc1ccccc1C1C([N+](=O)[O-])=CC([N+](=O)[O-])=CN1C (stereo not given)	UPR XBP1 act 51 | UPR XBP1 confirm inactive
COc1cc(/C=C2\SC(=O)N(Cc3ccc(F)cc3)C2=O)cc([N+](=O)[O-])c1O	none (no result: A1 inh)
CC(=O)c1cccc(NS(=O)(=O)c2ccc3c(c2)N(C(C)=O)CCO3)c1	none (no result: CHOP inh)
COc1ccc(Nc2nc(N)c([N+](=O)[O-])c(NC3CCCCC3)n2)cc1	UPR XBP1 act 53 (no result: CHOP inh) | UPR XBP1 confirm 35
Cc1ccc(NS(=O)(=O)c2cc([N+](=O)[O-])ccc2N/N=C/c2sc(N3CCOCC3)nc2-c2ccccc2)c(C)c1	UPR XBP1 act 36 | UPR XBP1 confirm 31
ClC(Cl)(Cl)c1nc2ccccc2n2nncc12	UPR XBP1 act 31 (no result: CHOP inh) | UPR XBP1 confirm inactive
O=C(CSc1nc2nc3c(cc2c(=O)n1-c1ccccc1)CCCC3)Nc1cccc2ccccc12	none
COc1cc(/C=N/Nc2nc(Nc3ccccc3)nc(-n3nc(C)cc3C)n2)cc(OC)c1OC	UPR XBP1 act 72 | UPR XBP1 confirm 90
O=C(NCC(c1ccco1)N1CCCCC1)c1ccc([N+](=O)[O-])s1 (stereo not given)	none (no result: CHOP inh)
CC1=C(C(=O)Nc2cccc(C(=O)NC(C)c3ccccc3)c2)SCCO1 (stereo not given)	none (no result: CHOP inh)
O=C(OCCc1cc2ccccc2c(=O)o1)c1ccccc1C(F)(F)F	none (no result: CHOP inh)
COc1cc(OC)c2c(-c3cccc(-c4ccc(CO)cc4)c3)cc(=O)oc2c1	UPR XBP1 act 34 (no result: CHOP inh, A1 inh) | UPR XBP1 confirm 30
CCOC(=O)C1=C(C)N=C2c3ccccc3C(=O)C2C1c1ccc(C)cc1 (stereo not given)	CHOP inh 74, UPR XBP1 act 32 | UPR XBP1 confirm 28
N#Cc1c(-c2ccc3c(c2)OCO3)ccn2nc(-c3cccc(C(F)(F)F)c3)nc12	UPR XBP1 act 53 | UPR XBP1 confirm 50
CCN(Cc1ccccc1)C(=O)Cc1c[nH]c2ccccc12	none (no result: CHOP inh)
N#CCCN(C(=O)c1cc2c(s1)-c1ccccc1S(=O)(=O)C2)c1ccccc1	none (no result: CHOP inh)
CC(=O)O[C@H]1[C@@H](O)[C@H](O)[C@H](Oc2c(O)c(C)c3c4c2[C@@H](C)CC[C@@H]4[C@@H](C)C[C@H]3C=C(C)C)O[C@H]1C	UPR XBP1 act 47 (no result: CHOP inh) | UPR XBP1 confirm inactive
O=[N+]([O-])c1ccc(-c2ccc(/C=N/Nc3nc(N4CCCC4)nc(N4CCCC4)n3)o2)cc1	none
Cc1cc(NC(=O)/C(C#N)=C/c2ccc(-c3ccc(SC(F)F)cc3)o2)n(-c2ccccc2)n1	UPR XBP1 act 37 | UPR XBP1 confirm 34
Cc1ccc(N=Cc2c(O)c3ccccc3oc2=O)cc1F	none (no result: CHOP inh)
CCC(=O)NC(NC(=S)Nc1cccc2cccnc12)C(Cl)(Cl)Cl (stereo not given)	none
COc1cc(/C=C/c2ccc3cccc(O)c3n2)cc(Cl)c1OC	UPR XBP1 act 66 (no result: CHOP inh) | UPR XBP1 confirm inactive
COc1ccc(/C=C2\C(=O)ON=C2c2ccccc2)cc1OC	none (no result: CHOP inh)
CC(Nc1cccc(C(=O)NC2CC2)c1)c1nnc(-c2ccccc2)o1 (stereo not given)	none (no result: CHOP inh)
CCC(C)Nc1nc(N)c([N+](=O)[O-])c(NC2CCCCC2)n1 (stereo not given)	UPR XBP1 act 35 (no result: CHOP inh) | UPR XBP1 confirm 31
COc1ccc(Cl)cc1N=Cc1c(O)c2ccccc2oc1=O	UPR XBP1 act 42 (no result: CHOP inh) | UPR XBP1 confirm inactive
O=C(NC1CCN(Cc2ccccc2)CC1)c1cccc(Br)c1	none (no result: CHOP inh)
COc1cc(CNCc2ccc(Br)cc2)cc(OC)c1	none (no result: CHOP inh)
O=C1Nc2ccccc2/C1=C/c1ccc([N+](=O)[O-])cc1	UPR XBP1 act 75 (no result: CHOP inh) | UPR XBP1 confirm 76
O=C(NC(=Nc1nc2ccccc2o1)NC(=O)c1ccccc1)c1ccccc1	UPR XBP1 act 32 | UPR XBP1 confirm inactive
COc1ccc(N(CC(=O)Nc2c(C)n(C)n(-c3ccccc3)c2=O)S(=O)(=O)c2ccccc2)cc1OC	UPR XBP1 act 90 | UPR XBP1 confirm inactive
COc1ccc(-c2csc3ncn(-c4ccc(C)cc4)c(=O)c23)cc1OC	none
CCC(=O)Nc1cccc(C(=O)/C=C/c2ccc(F)cc2)c1	UPR XBP1 act 35 | UPR XBP1 confirm 53
Cc1ccc(-c2nnn(CC(=O)Nc3ccc(S(=O)(=O)N4CCC(C)CC4)cc3)n2)cc1	UPR XBP1 act 44 | UPR XBP1 confirm 56
Cc1cc(NC(=O)CSc2nc3sc4c(c3c(=O)n2C)CCCC4)no1	none
CCOc1ccc2oc(C(=O)N3CCN(c4ccccc4OCC)CC3)c(C)c2c1	none (no result: CHOP inh)
Cc1cc(N2CCN(c3nc(-c4ccc([N+](=O)[O-])cc4)cs3)CC2)c2ccccc2n1	CHOP inh 82, UPR XBP1 act 68 | UPR XBP1 confirm 39
COc1ccc(/C=N/Nc2ncnc3c2[nH]c2ccc(C)cc23)c(OC)c1OC	none
COCCn1c(SCCCc2ccccc2)nc2c1c(=O)[nH]c(=O)n2C	none
CC(C)c1cccc(-c2ccc3c(c2)S(=O)(=O)c2cccc(C(=O)NC4CCCC4)c2C3=O)c1	UPR XBP1 act 33, A1 inh 7.3 (no result: CHOP inh) | UPR XBP1 confirm inactive
CCOc1ccccc1NC1c2ccccc2C(=O)N1c1ccc(C)cn1 (stereo not given)	none
O=C(NCC1CCCO1)c1nn2c(C(F)(F)F)cc(-c3cc(Br)cs3)nc2c1Br (stereo not given)	UPR XBP1 act 42 (no result: CHOP inh) | UPR XBP1 confirm 40
NS(=O)(=O)c1ccc(CCNC(=O)c2ccc(NS(=O)(=O)c3ccc4[nH]c(=O)[nH]c4c3)cc2)cc1	none (no result: CHOP inh)
COc1ccc(-c2nn(-c3ccccc3)cc2/C=C/C(=O)OCC(=O)Nc2cccc(C#N)c2)cc1	UPR XBP1 act 66 | UPR XBP1 confirm 97
Cc1cccc(Nc2nc(N)c([N+](=O)[O-])c(N3CC(C)OC(C)C3)n2)c1 (stereo not given)	none (no result: CHOP inh)
CC(=O)NC(c1ccco1)c1ccc2cccnc2c1O (stereo not given)	UPR XBP1 act 32 (no result: CHOP inh) | UPR XBP1 confirm inactive
O=S(=O)(c1ccc(-c2ccon2)s1)N1CCN(c2ccccn2)CC1	none
COc1cc(/C=C/c2ccc3cccc(O)c3n2)cc(OC)c1OC	UPR CHOP act 339, UPR XBP1 act 77 (no result: CHOP inh) | UPR XBP1 confirm inactive
Cn1c(/C=C/c2ccc(Cl)cc2Cl)c([N+](=O)[O-])c(=O)n(C)c1=O	UPR XBP1 act 38 (no result: CHOP inh) | UPR XBP1 confirm 39
COc1ccc(C(=O)NC(=S)Nc2cc3oc4ccccc4c3cc2OC)cc1	CHOP inh 78, UPR XBP1 act 34 | UPR XBP1 confirm inactive
Cc1ccc(NC(=O)CSc2ccccc2NC(=O)c2cccc(Cl)c2)cc1Cl	UPR XBP1 act 36 | UPR XBP1 confirm inactive
CC(=O)c1ccc(NC(=O)CN(c2c(C)cccc2C)S(C)(=O)=O)cc1	none (no result: CHOP inh)
O=C(CC(=O)NC1CCCCC1)N/N=C/c1ccccc1[N+](=O)[O-]	none (no result: CHOP inh)
COc1ccc(Cc2nc3ccc(C(=O)NC4CCOC4)cc3o2)cc1 (stereo not given)	none (no result: CHOP inh)
COc1cc2nc(N3CCN(c4cc(C)ccc4C)CC3)nc(N)c2cc1OC	UPR XBP1 act 109 (no result: CHOP inh) | UPR XBP1 confirm 62

Screening data from PubChem BioAssay.
